Key:
[1] = target: Disintegrin and metalloproteinase domain-containing protein 17 (Homo sapiens, UniProt P78536); test: Inhibition of human recombinant TACE after 60 mins by fluorescence plate reader
Method in brief: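 rh-TACE at 80 ng/mL with 10 μM MCA-Pro-Leu-Ala-Gln-Ala-Val-Dpa-Arg-Ser-Ser-Ser-Arg-NH₂, in 100 mM Tris-HCl pH 7.5, 150 mM NaCl, 10 mM CaCl₂, 0.05% Brij-35. Inhibitor preincubated for 15 min at 25 °C. Fluorescence (ex 325/em 405 nm) read at 60 min. IC50 from three linear-range points; mean of ≥2.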

[2] = target: Matrix metalloproteinase-14 (Homo sapiens, UniProt P50281); test: Inhibition of human recombinant MMP14 after 60 mins by fluorescence plate reader
Method in brief: (§1)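 Recombinant human enzyme at 20 ng/mL with 10 μM MOCAc-Lys-Pro-Leu-Gly-Leu-A2pr(Dnp)-Ala-Arg-NH₂, in 100 mM Tris-HCl pH 7.5, 150 mM NaCl, 10 mM CaCl₂, 0.05% Brij-35. Enzyme pretreated with inhibitor for 15 min at 25 °C, then substrate added. Fluorescence (ex 325, em 405 nm) read at 60 min. IC50 taken from three points in the linear range; mean of ≥2 determinations.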

[3] = target: T1, A disintegrin and metalloproteinase with thrombospondin motifs 5 (Homo sapiens, UniProt Q9UNA0); test: Inhibition of human recombinant aggrecanase 2 after 150 mins by fluorescence plate reader
T1 sequence (Q9UNA0 whole entry): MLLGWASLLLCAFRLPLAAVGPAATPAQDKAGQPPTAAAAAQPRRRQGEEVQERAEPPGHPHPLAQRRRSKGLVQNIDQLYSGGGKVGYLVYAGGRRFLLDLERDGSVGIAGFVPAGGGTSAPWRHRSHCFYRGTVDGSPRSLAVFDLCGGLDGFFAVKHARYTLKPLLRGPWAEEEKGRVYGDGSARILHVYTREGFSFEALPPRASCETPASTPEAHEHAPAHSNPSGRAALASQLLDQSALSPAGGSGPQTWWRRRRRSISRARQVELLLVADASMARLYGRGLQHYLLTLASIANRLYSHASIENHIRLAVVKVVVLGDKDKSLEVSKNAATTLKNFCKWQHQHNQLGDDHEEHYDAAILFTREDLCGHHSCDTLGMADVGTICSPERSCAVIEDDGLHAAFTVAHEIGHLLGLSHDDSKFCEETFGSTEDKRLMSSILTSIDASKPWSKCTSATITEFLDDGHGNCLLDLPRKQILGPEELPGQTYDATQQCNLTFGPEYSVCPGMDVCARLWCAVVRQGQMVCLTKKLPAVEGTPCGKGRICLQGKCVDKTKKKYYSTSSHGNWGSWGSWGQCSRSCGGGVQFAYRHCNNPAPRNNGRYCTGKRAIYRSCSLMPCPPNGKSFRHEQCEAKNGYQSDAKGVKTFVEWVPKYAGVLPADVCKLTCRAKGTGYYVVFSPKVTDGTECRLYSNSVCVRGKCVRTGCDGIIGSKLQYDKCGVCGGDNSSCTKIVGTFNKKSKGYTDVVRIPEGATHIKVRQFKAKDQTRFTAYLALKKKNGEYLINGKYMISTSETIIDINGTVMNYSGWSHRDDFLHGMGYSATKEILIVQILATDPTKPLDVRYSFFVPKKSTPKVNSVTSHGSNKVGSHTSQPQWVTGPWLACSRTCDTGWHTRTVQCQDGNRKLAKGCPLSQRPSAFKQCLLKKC

[4] = target: T2, Interstitial collagenase (Homo sapiens, UniProt P03956); test: Inhibition of human recombinant MMP1 after 60 mins by fluorescence plate reader; method in brief: as §1
T2 sequence (P03956 whole entry): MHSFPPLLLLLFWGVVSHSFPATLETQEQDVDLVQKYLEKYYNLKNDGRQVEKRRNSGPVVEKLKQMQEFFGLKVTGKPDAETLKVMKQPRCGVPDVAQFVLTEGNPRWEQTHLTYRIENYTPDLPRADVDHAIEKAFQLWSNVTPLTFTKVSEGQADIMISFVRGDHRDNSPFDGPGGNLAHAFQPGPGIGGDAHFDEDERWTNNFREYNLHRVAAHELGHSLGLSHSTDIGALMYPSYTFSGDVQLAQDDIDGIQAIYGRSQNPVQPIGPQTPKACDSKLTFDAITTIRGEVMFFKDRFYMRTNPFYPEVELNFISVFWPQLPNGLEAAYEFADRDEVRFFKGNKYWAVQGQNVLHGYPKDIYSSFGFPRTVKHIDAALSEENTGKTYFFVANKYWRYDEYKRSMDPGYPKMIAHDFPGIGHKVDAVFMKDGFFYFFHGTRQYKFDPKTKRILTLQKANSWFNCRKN

Sequence of Disintegrin and metalloproteinase domain-containing protein 17 (P78536 whole entry, the tested form may be a part): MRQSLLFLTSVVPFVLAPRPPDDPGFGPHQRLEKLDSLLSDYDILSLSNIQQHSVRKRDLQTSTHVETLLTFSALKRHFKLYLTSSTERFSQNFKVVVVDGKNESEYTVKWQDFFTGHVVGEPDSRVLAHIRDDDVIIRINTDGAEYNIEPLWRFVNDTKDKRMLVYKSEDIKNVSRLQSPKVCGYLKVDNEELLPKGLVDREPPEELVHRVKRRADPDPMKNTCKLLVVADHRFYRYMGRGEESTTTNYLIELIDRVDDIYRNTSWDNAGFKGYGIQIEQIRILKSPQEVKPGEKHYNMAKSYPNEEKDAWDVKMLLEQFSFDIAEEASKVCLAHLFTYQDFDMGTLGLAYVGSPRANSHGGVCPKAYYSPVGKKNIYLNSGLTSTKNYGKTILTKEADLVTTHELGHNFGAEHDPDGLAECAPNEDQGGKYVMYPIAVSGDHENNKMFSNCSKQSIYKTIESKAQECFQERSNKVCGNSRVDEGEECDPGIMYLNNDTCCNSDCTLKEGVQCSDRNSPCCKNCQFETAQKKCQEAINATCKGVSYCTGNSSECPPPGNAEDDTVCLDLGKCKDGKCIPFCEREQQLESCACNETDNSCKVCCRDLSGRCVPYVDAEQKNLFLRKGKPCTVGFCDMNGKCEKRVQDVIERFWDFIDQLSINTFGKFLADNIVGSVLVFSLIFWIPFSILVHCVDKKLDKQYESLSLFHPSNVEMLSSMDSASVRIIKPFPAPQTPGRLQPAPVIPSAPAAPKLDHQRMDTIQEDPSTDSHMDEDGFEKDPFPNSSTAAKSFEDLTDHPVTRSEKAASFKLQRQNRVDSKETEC

C[C@@H]1[C@H](c2ccccc2)[C@]1(NS(=O)(=O)N1CCn2c(nc3cc(C#N)ccc32)C1)C(=O)O
IC50 [1]: > 10000 nM | IC50 [2]: 4900 nM | IC50 [3]: 250 nM | IC50 [4]: > 10000 nM

C[C@@H]1CN(S(=O)(=O)N[C@@]2(C(=O)O)[C@H](C)[C@@H]2c2ccccc2)CCN1c1ccc(C#N)s1
IC50 [1]: > 10000 nM | IC50 [2]: 6000 nM | IC50 [3]: 33 nM | IC50 [4]: > 10000 nM

COCc1cc(N2CCN(S(=O)(=O)N[C@@]3(C(=O)O)[C@H](C)[C@@H]3c3ccccc3)C[C@H]2C)no1
IC50 [1]: > 10000 nM | IC50 [2]: 1400 nM | IC50 [3]: 67 nM | IC50 [4]: > 10000 nM

C[C@@H]1[C@H](c2ccccc2)[C@]1(NS(=O)(=O)c1ccc(-c2ccc(Cl)cc2)s1)C(=O)O
IC50 [1]: 2700 nM | IC50 [2]: 19 nM | IC50 [4]: 4000 nM

C[C@@H]1[C@H](c2ccccc2)[C@]1(NS(=O)(=O)N1Cc2nc3cc(Cl)ccn3c2C1)C(=O)O
IC50 [1]: > 10000 nM | IC50 [2]: 280 nM | IC50 [3]: 66 nM | IC50 [4]: 3700 nM

C[C@@H]1[C@H](c2ccccc2)[C@]1(NS(=O)(=O)N1CCn2c(cc3cc(Cl)sc32)C1)C(=O)O
IC50 [1]: > 10000 nM | IC50 [2]: 2300 nM | IC50 [3]: 110 nM | IC50 [4]: > 10000 nM

C[C@@H]1[C@H](c2ccccc2)[C@]1(NS(=O)(=O)c1cc2[nH]c3ccc(F)cc3c2s1)C(=O)O
IC50 [1]: 1900 nM | IC50 [2]: 25 nM | IC50 [3]: 10 nM | IC50 [4]: 1300 nM

C[C@@H]1[C@H](c2ccccc2)[C@]1(NS(=O)(=O)c1cc2nn3cc(Cl)ccc3c2s1)C(=O)O
IC50 [1]: > 10000 nM | IC50 [2]: 100 nM | IC50 [3]: 29 nM | IC50 [4]: 1300 nM

C[C@@H]1[C@H](c2ccccc2)[C@]1(NS(=O)(=O)c1cc2[nH]c3cc(Cl)ccc3c2s1)C(=O)O
IC50 [1]: 3800 nM | IC50 [2]: 17 nM | IC50 [3]: 2.9 nM | IC50 [4]: 1000 nM

COc1cnn(-c2ccc(S(=O)(=O)N[C@@]3(C(=O)O)[C@H](C)[C@@H]3c3ccccc3)s2)c1
IC50 [1]: 1600 nM | IC50 [2]: 1.3 nM | IC50 [3]: 17 nM | IC50 [4]: 33 nM

Cc1cc(S(=O)(=O)N[C@@]2(C(=O)O)[C@H](C)[C@@H]2c2ccccc2)sc1-n1cc(Cl)cn1
IC50 [3]: > 1000 nM

C[C@@H]1CN(S(=O)(=O)N[C@@]2(C(=O)O)[C@H](C)[C@@H]2c2ccccc2)CCN1c1ccc(F)cc1
IC50 [1]: > 10000 nM | IC50 [2]: > 10000 nM | IC50 [3]: 180 nM | IC50 [4]: > 10000 nM

Cc1ccc2c(c1)nc1n2CCN(S(=O)(=O)N[C@@]2(C(=O)O)[C@H](C)[C@@H]2c2ccccc2)C1
IC50 [1]: > 10000 nM | IC50 [2]: 900 nM | IC50 [3]: 320 nM | IC50 [4]: > 10000 nM

COc1ccc2c(c1)nc1n2CCN(S(=O)(=O)N[C@@]2(C(=O)O)[C@H](C)[C@@H]2c2ccccc2)C1
IC50 [1]: > 10000 nM | IC50 [2]: 4300 nM | IC50 [3]: 330 nM | IC50 [4]: > 10000 nM

C[C@@H]1[C@H](c2ccccc2)[C@]1(NS(=O)(=O)N1CCc2c(nn3cc(F)ccc23)C1)C(=O)O
IC50 [1]: > 10000 nM | IC50 [2]: 140 nM | IC50 [3]: 8.6 nM | IC50 [4]: 4200 nM

Cc1cnn(-c2ccc(S(=O)(=O)N[C@@]3(C(=O)O)[C@H](C)[C@@H]3c3ccccc3)s2)c1
IC50 [1]: > 10000 nM | IC50 [2]: 1.2 nM | IC50 [3]: 19 nM | IC50 [4]: < 300 nM

C[C@@H]1[C@H](c2ccccc2)[C@]1(NS(=O)(=O)N1CCc2c([nH]c3cc(F)ccc23)C1)C(=O)O
IC50 [1]: > 10000 nM | IC50 [2]: 98 nM | IC50 [3]: 38 nM | IC50 [4]: 2300 nM

C[C@@H]1[C@H](c2ccccc2)[C@]1(NS(=O)(=O)N1CCn2c(nc3cc(F)ccc32)C1)C(=O)O
IC50 [1]: > 10000 nM | IC50 [2]: 1100 nM | IC50 [3]: 20 nM | IC50 [4]: > 10000 nM

C[C@@H]1[C@H](c2ccccc2)[C@]1(NS(=O)(=O)N1CCn2c(nc3cc(Cl)ccc32)C1)C(=O)O
IC50 [1]: > 10000 nM | IC50 [2]: 610 nM | IC50 [3]: 60 nM | IC50 [4]: > 10000 nM

C[C@@H]1[C@H](c2ccccc2)[C@]1(NS(=O)(=O)N1CCc2c(nc3cc(Cl)ccn23)C1)C(=O)O
IC50 [1]: > 10000 nM | IC50 [2]: 270 nM | IC50 [3]: 21 nM | IC50 [4]: > 10000 nM

C[C@@H]1[C@H](c2ccccc2)[C@]1(NS(=O)(=O)N1CCn2c(nc3ccccc32)C1)C(=O)O
IC50 [1]: > 10000 nM | IC50 [2]: 2200 nM | IC50 [3]: 92 nM | IC50 [4]: > 10000 nM

C[C@@H]1[C@H](c2ccccc2)[C@]1(NS(=O)(=O)N1CCN(c2ccc(Cl)cc2)CC1)C(=O)O
IC50 [1]: > 10000 nM | IC50 [2]: 450 nM | IC50 [3]: 87 nM | IC50 [4]: > 10000 nM

C[C@@H]1[C@H](c2ccccc2)[C@]1(NS(=O)(=O)N1CCn2c(cc3cc(Cl)ccc32)C1)C(=O)O
IC50 [1]: > 10000 nM | IC50 [2]: 420 nM | IC50 [3]: 39 nM | IC50 [4]: > 10000 nM

C[C@@H]1CN(S(=O)(=O)N[C@@]2(C(=O)O)[C@H](C)[C@@H]2c2ccccc2)CCN1c1cc(C(C)(F)F)on1
IC50 [1]: > 10000 nM | IC50 [2]: 1100 nM | IC50 [3]: 130 nM | IC50 [4]: 2600 nM

C[C@@H]1[C@H](c2ccccc2)[C@]1(NS(=O)(=O)N1CCN(c2ccc(Cl)cc2)C(C)(C)C1)C(=O)O
IC50 [2]: 2900 nM | IC50 [3]: 330 nM

C[C@@H]1CN(S(=O)(=O)N[C@@]2(C(=O)O)[C@H](C)[C@@H]2c2ccccc2)CCN1c1ccc(C2CC2)cc1
IC50 [2]: 1400 nM | IC50 [3]: 270 nM | IC50 [4]: > 10000 nM

C[C@@H]1[C@H](c2ccccc2)[C@]1(NS(=O)(=O)c1cc2[nH]c3cc(F)ccc3c2s1)C(=O)O
IC50 [1]: 1100 nM | IC50 [2]: 8 nM | IC50 [3]: 8.3 nM | IC50 [4]: 230 nM

C[C@@H]1[C@H](c2ccccc2)[C@]1(NS(=O)(=O)N1CCN(c2ccc(Cl)cc2)C(CO)C1)C(=O)O (mixture of isomers)
IC50 [2]: 6100 nM | IC50 [3]: 230 nM

C[C@@H]1[C@](C)(c2ccccc2)[C@]1(NS(=O)(=O)N1CCc2c(nn3cc(F)ccc23)C1)C(=O)O
IC50 [1]: > 10000 nM | IC50 [2]: 2100 nM | IC50 [3]: 10 nM | IC50 [4]: > 10000 nM

C[C@@H]1[C@H](c2ccccc2)[C@]1(NS(=O)(=O)N1CCn2c(nc3ccc(F)cc32)C1)C(=O)O
IC50 [1]: > 10000 nM | IC50 [2]: 240 nM | IC50 [3]: 100 nM | IC50 [4]: > 10000 nM

C[C@@H]1[C@H](c2ccccc2)[C@]1(NS(=O)(=O)N1CC=C(c2ccc(Cl)cc2)CC1)C(=O)O
IC50 [1]: > 10000 nM | IC50 [2]: 300 nM | IC50 [3]: 62 nM | IC50 [4]: > 10000 nM

C[C@@H]1[C@H](c2ccccc2)[C@]1(NS(=O)(=O)N1CCc2c(nc3cc(F)ccn23)C1)C(=O)O
IC50 [1]: 6300 nM | IC50 [2]: 2100 nM | IC50 [3]: 17 nM | IC50 [4]: > 10000 nM

CCC1CN(S(=O)(=O)N[C@@]2(C(=O)O)[C@H](C)[C@@H]2c2ccccc2)CCN1c1ccc(Cl)cc1 (mixture of isomers)
IC50 [2]: > 10000 nM | IC50 [3]: 410 nM

C[C@@H]1[C@H](c2ccccc2)[C@]1(NS(=O)(=O)c1cc2nc3cc(Cl)ccn3c2s1)C(=O)O
IC50 [1]: > 10000 nM | IC50 [2]: 100 nM | IC50 [3]: 23 nM | IC50 [4]: 1500 nM
